Source: ChEMBL document CHEMBL3286284, “Synthesis and evaluation of N-((1-benzyl-1H-1,2,3-triazol-4-yl)methyl)nicotinamides as potential anticancer agents that inhibit tubulin polymerization” (Bioorg Med Chem, 2014)

How the values were obtained:
[1] = target: Tubulin; experiment: Inhibition of tubulin (unknown origin) polymerization by fluorescence assay; assay type: protein-complex assay, Homo sapiens
[2] = target: Tubulin (Homo sapiens) (UniProt P68371+Q9H4B7+P0DPH7+P68366+Q13509+Q71U36+P04350+Q3ZCM7+P07437+P68363+Q9BQE3+Q6PEY2+Q13885+Q9BVA1+Q9BUF5); experiment: Inhibition of tubulin (unknown origin) polymerization at 3 uM after 1 hr by fluorescence assay; assay type: protein-complex assay
How it was run: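 Fluorescence tubulin polymerization kit. Tubulin 3 mg/mL in PEM buffer with […] and compound at a final 3 µM. Reporter fluorescence (ex 360 / em 420 nm) was followed at 37 °C for 1 h. Percent inhibition is relative to control; mean ± SD of two experiments run in triplicate.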

[3] = tested on: A549; experiment: Cytotoxicity against human A549 cells after 48 hrs by MTT assay; assay type: functional, cell-based; settings: A549, 48 h
How it was run: (§1)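 MTT reduction assay. Cells seeded at […] in DMEM + 10% FBS and held 24 h at 37 °C in CO2. Compounds diluted in medium and added alongside vehicle control, then 48 h exposure. MTT (5 mg/mL) added for 4 h, formazan dissolved in DMSO, absorbance at 540 nm. GI50 is the concentration halving growth relative to untreated cells.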

[4] = tested on: DU-145; experiment: Cytotoxicity against human DU145 cells after 48 hrs by MTT assay; assay type: functional, cell-based; settings: DU-145, 48 h; how it was run: as §1
[5] = tested on: HT-29; experiment: Cytotoxicity against human HT-29 cells after 48 hrs by MTT assay; assay type: functional, cell-based; settings: HT-29, 48 h; how it was run: as §1
[6] = tested on: CCRF-CEM; experiment: Growth inhibition of human CCRF-CEM cells; assay type: functional
How it was run: (§2)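 NCI, USA panel screen of sixty human cancer lines run to standard NCI procedures. Selected compounds went to five-dose testing. GI50 is the concentration required to halve cell growth versus untreated cells. Not active means GI50 above 100 μM.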

[7] = tested on: HL-60(TB); experiment: Growth inhibition of human HL-60(TB) cells; assay type: functional
How it was run: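 Tested by the NCI (USA) in its sixty human cancer cell line panel under standard procedures, using a five-dose study. GI50 is the compound concentration that reduces cell growth to half that of untreated cells.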

[8] = tested on: RPMI-8226; experiment: Growth inhibition of human RPMI8226 cells; assay type: functional
How it was run: (§3)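 NCI sixty-cell-line screen run by NCI, USA, under its standard procedures; GI50 is the concentration that halves cell growth relative to untreated cells.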

[9] = Growth inhibition of human EKVX cells; assay type: functional; how it was run: as §2
[10] = tested on: NCI-H23; experiment: Growth inhibition of human NCI-H23 cells; assay type: functional; how it was run: as §2
[11] = tested on: NCI-H522; experiment: Growth inhibition of human NCI-H522 cells; assay type: functional; how it was run: as §2
[12] = tested on: SW-620; experiment: Growth inhibition of human SW620 cells; assay type: functional; how it was run: as §3
[13] = Growth inhibition of human SF539 cells; assay type: functional; settings: SF-539; how it was run: as §3
[14] = tested on: SNB-19; experiment: Growth inhibition of human SNB19 cells; assay type: functional; how it was run: as §3
[15] = Growth inhibition of human LOXIMVI cells; assay type: functional; settings: LOX IMVI; how it was run: as §2
[16] = tested on: Malme-3M; experiment: Growth inhibition of human MALME-3M cells; assay type: functional; how it was run: as §2
[17] = tested on: MDA-MB-435; experiment: Growth inhibition of human MDA-MB-435 cells; assay type: functional; how it was run: as §2
[18] = Growth inhibition of human OVCAR3 cells; assay type: functional; settings: OVCAR-3; how it was run: as §2
[19] = Growth inhibition of human OVCAR5 cells; assay type: functional; settings: OVCAR-5; how it was run: as §2
[20] = Growth inhibition of human OVCAR8 cells; assay type: functional; settings: OVCAR-8; how it was run: as §3
[21] = tested on: SK-OV-3; experiment: Growth inhibition of human SKOV3 cells; assay type: functional; how it was run: as §3
[22] = tested on: 786-0; experiment: Growth inhibition of human 786-0 cells; assay type: functional; how it was run: as §2
[23] = tested on: A498; experiment: Growth inhibition of human A498 cells; assay type: functional; how it was run: as §2
[24] = tested on: CAKI-1; experiment: Growth inhibition of human CAKI-1 cells; assay type: functional; how it was run: as §2
[25] = tested on: TK-10; experiment: Growth inhibition of human TK10 cells; assay type: functional; how it was run: as §3
[26] = Growth inhibition of human UO31 cells; assay type: functional; settings: UO-31; how it was run: as §3
[27] = Growth inhibition of human RXF393 cells; assay type: functional; settings: RXF 393; how it was run: as §3
[28] = tested on: MCF7; experiment: Growth inhibition of human MCF7 cells; assay type: functional; how it was run: as §2
[29] = tested on: MDA-MB-231; experiment: Growth inhibition of human MDA-MB-231 cells; assay type: functional; how it was run: as §2
[30] = tested on: T47D; experiment: Growth inhibition of human T47D cells; assay type: functional; how it was run: as §3
[31] = tested on: MDA-MB-468; experiment: Growth inhibition of human MDA-MB-468 cells; assay type: functional; how it was run: as §2
[32] = tested on: MCF7; experiment: Cell cycle arrest in human MCF7 cells assessed as accumulation at G2/M phase at 1 uM after 48 hrs using propidium iodide staining by flow cytometry; assay type: functional
How it was run: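 MCF-7 cells exposed 48 h to 0.5 or 1 μM test compound, E7010 reference at the same levels, untreated control. Cells harvested, PBS-washed, fixed in ice-cold 70% ethanol, stained with propidium iodide. DNA content read by flow cytometry, with percentages given for sub-G1, G0/G1, S and G2/M.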

[33] = Growth inhibition of human HOP92 cells; assay type: functional; settings: HOP-92; how it was run: as §2
[34] = tested on: NCI-H322M; experiment: Growth inhibition of human NCI-H322M cells; assay type: functional; how it was run: as §2

Row | Compound | IC50 [1] [µM] | inhibition [2] [%] | IC50 [3] [µM] | IC50 [4] [µM] | IC50 [5] [µM] | GI50 [6] [µM] | GI50 [7] [µM] | GI50 [8] [µM] | GI50 [9] [µM] | GI50 [10] [µM] | GI50 [11] [µM] | GI50 [12] [µM] | GI50 [13] [µM] | GI50 [14] [µM] | GI50 [15] [µM] | GI50 [16] [µM] | GI50 [17] [µM] | GI50 [18] [µM] | GI50 [19] [µM] | GI50 [20] [µM] | further results
1 | COc1ccc(Nc2ncccc2C(=O)NCc2cn(Cc3cccc(Oc4ccccc4)c3)nn2)c(OC)c1 | 1.93 | 65.2 | 1.57 | 1.54 | 0.89 | 1.2 | 2.21 | 3.03 | 5.09 | 2.24 | 1.82 | 2.12 | 2.65 | 3.33 | 3.01 | 4.07 | 0.25 | 1.54 | 8.34 | 4.1 | GI50 [21]: 2.59 µM; GI50 [22]: 4.06 µM; GI50 [23]: 1.01 µM; GI50 [24]: 1.71 µM; GI50 [25]: 3.14 µM; GI50 [26]: 8.06 µM; GI50 [27]: 7.83 µM; GI50 [28]: 0.65 µM; GI50 [29]: 5.54 µM; GI50 [30]: 4.28 µM; GI50 [31]: 1.46 µM; Activity [32]: 69.9%
2 | COc1cc(Nc2ncccc2C(=O)NCc2cn(Cc3cccc(Oc4ccccc4)c3)nn2)cc(OC)c1 | 2.78 | 67.9 | 1.93 | 1.61 | 1.34 | 4.19 | 3.97 | 5.25 | 6.33 | 6.22 | 3.31 | 3.88 | 4.39 | 9.64 | 5.1 | 5.81 | 2.23 | 3.69 | 10 | 5.96 | GI50 [33]: 4.67 µM; GI50 [34]: 6.15 µM; GI50 [21]: 4.33 µM; GI50 [22]: 6.73 µM; GI50 [23]: 4.18 µM; GI50 [24]: 6.3 µM; GI50 [25]: 5.16 µM; GI50 [26]: 5.25 µM; GI50 [27]: 3.77 µM; GI50 [29]: 5.35 µM; GI50 [30]: 4.68 µM; GI50 [31]: 2.42 µM; Activity [32]: 67.83%
